# Reference: publication PMC10883374 (Science Advances, 2022)
# Substitutions are numbered along the chain they refer to. “Also recorded” adds a separate entry of the source.
# Legend:
# [1] = biological target: F135A mutant dSAMTOR (Drosophila melanogaster, UniProt Q9W138, F135A); assay: ITC ligand binding, F135A dSAMTOR
# In short: (§1)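 Tag-free dSAMTOR, expressed as His6-SUMO fusion in E. coli BL21(DE3), purified by Ni-NTA and gel filtration into 10 mM Hepes pH 7.5, 150 mM NaCl, 1 mM DTT. At 25°C, 1 mM SAM or SAH was titrated into 0.2 mM protein over 20 injections, with a background titration into buffer. Single-site fit gave Kd, ΔH and n; ΔG and ΔS were calculated. Runs: three for measurable binding, two for undetectable binding.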
# [2] = biological target: N-terminal truncated dSAMTOR (Δ1-64) (Drosophila melanogaster, UniProt Q9W138); assay: ITC ligand binding, Δ1-64 dSAMTOR
# In short: as §1
# [3] = biological target: T1, R95A hSAMTOR interaction with GATOR1-KICSTOR (Homo sapiens, UniProt Q1RMZ1, R95A); assay: Co-IP of Flag-hSAMTOR-R95A with HA-Nprl3 and Myc-Kaptin with or without SAM; format: biochemical; conditions: HEK 293T cell lysates, 0.5 mM SAM
# T1 sequence (Q1RMZ1 1-405 R95A): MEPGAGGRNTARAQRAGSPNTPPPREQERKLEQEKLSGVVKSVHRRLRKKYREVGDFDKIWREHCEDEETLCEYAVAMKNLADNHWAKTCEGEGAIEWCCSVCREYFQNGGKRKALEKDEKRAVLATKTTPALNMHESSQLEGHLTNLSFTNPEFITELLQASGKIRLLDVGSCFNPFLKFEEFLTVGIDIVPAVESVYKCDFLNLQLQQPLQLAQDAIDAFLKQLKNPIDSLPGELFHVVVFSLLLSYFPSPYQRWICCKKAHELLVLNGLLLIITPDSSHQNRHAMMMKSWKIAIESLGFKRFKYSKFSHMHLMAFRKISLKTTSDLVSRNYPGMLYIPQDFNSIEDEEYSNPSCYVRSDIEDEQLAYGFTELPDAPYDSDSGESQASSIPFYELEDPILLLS
# [4] = biological target: dSAMTOR (WT, full-length) (Drosophila melanogaster, UniProt Q9W138); assay: ITC ligand binding, WT dSAMTOR
# In short: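 Full-length dSAMTOR was expressed as His6-SUMO fusion in E. coli BL21 (DE3), Ni-NTA purified, tag-cleaved, then gel-filtered into 10 mM Hepes pH 7.5, 150 mM NaCl, 1 mM DTT. ITC ran at 25°C: 20 × 2 µl injections of 1 mM SAM or SAH into 0.2 mM protein, discarding an initial 0.8 µl injection, with a buffer background titration. Single-site nonlinear least-squares fit gave ΔH, n and Kd.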
# [5] = biological target: T2, D202A hSAMTOR interaction with GATOR1-KICSTOR (Homo sapiens, UniProt Q1RMZ1, D202A); assay: Co-IP of Flag-hSAMTOR-D202A with HA-Nprl3 and Myc-Kaptin with or without SAM; format: biochemical; conditions: HEK 293T cell lysates, 0.5 mM SAM
# T2 sequence (Q1RMZ1 1-405 D202A): T1 sequence (Q1RMZ1 1-405 R95A) with A95R, D202A
# [6] = biological target: T3, hSAMTOR (WT) interaction with GATOR1-KICSTOR (Homo sapiens, UniProt Q1RMZ1); format: biochemical; conditions: WT full-length hSAMTOR, HEK 293T cell lysates, 0.5 mM SAM
# T3 sequence (Q1RMZ1 1-405): T1 sequence (Q1RMZ1 1-405 R95A) with A95R
# Chain of F135A mutant dSAMTOR (Q9W138 whole entry F135A, the tested form may be a part): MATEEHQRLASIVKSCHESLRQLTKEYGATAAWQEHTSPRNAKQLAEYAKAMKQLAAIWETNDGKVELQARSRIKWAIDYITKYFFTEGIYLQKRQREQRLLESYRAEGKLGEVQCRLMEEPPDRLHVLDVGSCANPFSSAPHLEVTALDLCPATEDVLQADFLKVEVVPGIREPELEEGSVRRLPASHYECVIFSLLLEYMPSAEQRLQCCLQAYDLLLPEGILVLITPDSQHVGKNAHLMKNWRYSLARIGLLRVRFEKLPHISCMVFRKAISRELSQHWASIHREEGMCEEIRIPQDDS
# Chain of N-terminal truncated dSAMTOR (Δ1-64) (Q9W138 65-302, stated change not applied): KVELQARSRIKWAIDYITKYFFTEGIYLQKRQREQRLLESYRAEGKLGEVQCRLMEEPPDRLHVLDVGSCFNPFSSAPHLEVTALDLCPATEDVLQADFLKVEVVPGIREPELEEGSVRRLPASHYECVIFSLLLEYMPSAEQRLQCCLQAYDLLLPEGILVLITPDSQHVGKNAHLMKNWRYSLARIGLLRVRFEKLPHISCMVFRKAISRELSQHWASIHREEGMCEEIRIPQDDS
# Chain of dSAMTOR (WT, full-length) (Q9W138 whole entry, the tested form may be a part): as the sequence (Q9W138 whole entry F135A, the tested form may be a part) above, with A135F counted along it
compound,measurement,setting,value
"C[S+](CC[C@H](N)C(=O)[O-])C[C@H]1O[C@@H](n2cnc3c(N)ncnc32)[C@H](O)[C@@H]1O (stereo partly drawn) [SAM, S-adenosylmethionine]",Kd,[1],6.46 ± 0.4 µM
same,increase of binding affinity compared to the WT dSAMTOR,"[1]; F135A vs WT dSAMTOR, ITC",< 2 fold
same,n value,"[1]; ITC, 25°C, F135A dSAMTOR",0.79 ± 0.01
same,ΔH,"[1]; ITC, 25°C, F135A dSAMTOR",-5.24 ± 0.11 kcal/mol
same,Kd,[2],6.78 ± 0.75 µM
same,TΔS,"[2]; ITC, 25°C, Δ1-64 dSAMTOR",5.89 kcal/mol
same,n value,"[2]; ITC, 25°C, Δ1-64 dSAMTOR",0.91 ± 0.01
same,ΔH,"[2]; ITC, 25°C, Δ1-64 dSAMTOR",-1.16 ± 0.01 kcal/mol
same,effect of SAM on interaction of hSAMTOR with GATOR1-KICSTOR (co-IP),[3],comparable interactions with GATOR1 and KICSTOR in both the absence and presence of SAM
same,Kd,[4],10.7 ± 0.88 µM
same,TΔS,"[4]; ITC, 25°C, WT dSAMTOR",4.66 kcal/mol
same,n value,"[4]; ITC, 25°C, WT dSAMTOR",0.75 ± 0.08
same,ΔH,"[4]; ITC, 25°C, WT dSAMTOR",-2.12 ± 0.05 kcal/mol
same,effect of SAM on interaction of hSAMTOR with GATOR1-KICSTOR (co-IP),[5],comparable interactions with GATOR1 and KICSTOR in both the absence and presence of SAM
same,effect of SAM on interaction of hSAMTOR with GATOR1-KICSTOR (co-IP),[6],essentially disrupts its interactions with GATOR1-KICSTOR; also recorded: substantially weakens the interaction
